Data reported in ChEMBL document CHEMBL1149569, “Aminopyrrolidineamide inhibitors of site-1 protease” (Bioorg Med Chem Lett, 2007).
Each block holds one compound with its values, some of them ahead of it. Calls of active or inactive are those of the source. The rule behind the calls is not given here.

How the values were obtained:
[1] = target: T1, Membrane-bound transcription factor site-1 protease (Homo sapiens, UniProt Q14703); assay: Inhibition of human S1P expressed in CHOK1 cells; assay type: cell-based, CHO-K1
T1 sequence (Q14703 whole entry): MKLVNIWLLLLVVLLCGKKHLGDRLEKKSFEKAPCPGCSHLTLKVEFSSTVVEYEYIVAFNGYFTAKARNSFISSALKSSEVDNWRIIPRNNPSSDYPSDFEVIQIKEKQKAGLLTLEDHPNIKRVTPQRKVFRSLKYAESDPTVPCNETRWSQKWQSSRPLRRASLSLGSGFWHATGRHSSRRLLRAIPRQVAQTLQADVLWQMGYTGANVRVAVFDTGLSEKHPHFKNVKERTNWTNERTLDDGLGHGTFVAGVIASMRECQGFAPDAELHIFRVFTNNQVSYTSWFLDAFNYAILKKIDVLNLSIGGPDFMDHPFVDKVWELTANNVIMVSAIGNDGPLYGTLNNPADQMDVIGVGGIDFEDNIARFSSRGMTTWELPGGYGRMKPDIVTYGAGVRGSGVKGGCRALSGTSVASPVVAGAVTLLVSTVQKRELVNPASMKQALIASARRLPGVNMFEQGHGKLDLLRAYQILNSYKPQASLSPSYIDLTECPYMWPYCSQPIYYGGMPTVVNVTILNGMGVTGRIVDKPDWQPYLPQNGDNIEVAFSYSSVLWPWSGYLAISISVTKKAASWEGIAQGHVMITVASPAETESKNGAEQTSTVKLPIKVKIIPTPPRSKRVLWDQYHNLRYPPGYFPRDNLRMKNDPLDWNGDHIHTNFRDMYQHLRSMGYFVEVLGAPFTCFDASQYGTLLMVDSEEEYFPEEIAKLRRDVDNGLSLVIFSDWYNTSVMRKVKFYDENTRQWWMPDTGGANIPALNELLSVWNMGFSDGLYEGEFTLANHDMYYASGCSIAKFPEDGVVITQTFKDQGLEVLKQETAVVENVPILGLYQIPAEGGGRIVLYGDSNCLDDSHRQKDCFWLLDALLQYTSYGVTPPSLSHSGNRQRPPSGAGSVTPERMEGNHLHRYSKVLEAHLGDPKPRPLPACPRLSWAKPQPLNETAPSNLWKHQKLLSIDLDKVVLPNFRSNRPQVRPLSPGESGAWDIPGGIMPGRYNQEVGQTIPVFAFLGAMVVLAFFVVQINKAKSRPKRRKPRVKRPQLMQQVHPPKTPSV

HepG2 [2] = assay: Inhibition of fatty acid synthesis in HepG2 cells at 10 uM; assay type: functional; settings: Homo sapiens
Liver [3] = assay: Reduction of HMG-CoA synthase expression in mouse liver; assay type: functional, tissue-based
Mus musculus [4] = assay: Antilipogenic activity in CD1 mouse assessed as reduction of HMG-CoA synthase gene expression at 10 mg/kg, ip every 6 hrs for 24 hrs; assay type: functional; parameters: scale not given: the % may be the effect or the level left; settings: route intraperitoneal
Outline: (§1)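 Male CD1 mice, n = 5 per group, given 10 or 30 mg/kg/dose intraperitoneally every 6 h for 24 h (acute 24 h efficacy). Hepatic HMG-CoA synthase, fatty acid synthase and LDL receptor gene expression were measured in liver tissue samples. Cholesterol and fatty acid synthetic pathway activity was measured in the animals.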

[5] = target: Low-density lipoprotein receptor (Homo sapiens) (UniProt P01130); assay: Inhibition of LDL receptor-mediated LDL internalization in HepG2 cells; assay type: cell-based
HepG2 [6] = assay: Inhibition of nuclear translocation of SREBP in HepG2 cells at 10 uM; assay type: functional, cell-based; settings: Homo sapiens
Outline: (§2)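 Hep-G2 human liver cells in culture were treated at 10 µM. SREBP proteolytic processing and nuclear translocation were then assessed.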

Liver [7] = assay: Inhibition of fatty acid synthesis in rat liver at 10 uM; assay type: functional
Mus musculus [8] = assay: Antilipogenic activity in CD1 mouse assessed as reduction of fatty acid synthase gene expression at 10 mg/kg, ip every 6 hrs for 24 hrs; assay type: functional; parameters: scale not given: the % may be the effect or the level left; settings: route intraperitoneal; outline: as §1
[9] = target: Urokinase-type plasminogen activator (Homo sapiens, UniProt P00749); assay: Inhibition of urokinase
[10] = Plasma clearance in rat; assay type: ADME, organism-based
Mus musculus [11] = assay: Antilipogenic activity in CD1 mouse assessed as inhibition of cholesterol synthetic pathway at 10 mg/kg, ip every 6 hrs for 24 hrs; assay type: functional; parameters: scale not given: the % may be the effect or the level left; settings: route intraperitoneal; outline: as §1
HepG2 [12] = assay: Inhibition of cholesterol synthesis in HepG2 cells; assay type: functional, cell-based; settings: Homo sapiens
[13] = Oral bioavailability in rat; assay type: ADME, organism-based; settings: in vivo
Mus musculus [14] = assay: Antilipogenic activity in CD1 mouse assessed as inhibition of cholesterol synthetic pathway at 30 mg/kg, ip every 6 hrs for 24 hrs; assay type: functional; parameters: scale not given: the % may be the effect or the level left; settings: route intraperitoneal; outline: as §1
Coagulation factor X = Coagulation factor X (Homo sapiens, UniProt P00742); assay: Inhibition of factor 10a
Hep-G2 (Homo sapiens) = assay: Reduction of HMG-CoA synthase expression in human Hep-G2 cells
Mus musculus [15] = assay: Antilipogenic activity in CD1 mouse assessed as reduction of fatty acid synthase gene expression at 30 mg/kg, ip every 6 hrs for 24 hrs; assay type: functional; parameters: scale not given: the % may be the effect or the level left; settings: route intraperitoneal; outline: as §1
Liver [16] = assay: Reduction of fatty acid synthase expression in mouse liver; assay type: functional, tissue-based
HepG2 [17] = assay: Inhibition of proteolytic processing of SREBP in HepG2 cells at 10 uM; assay type: functional, cell-based; settings: Homo sapiens; outline: as §2
Mus musculus [18] = assay: Antilipogenic activity in CD1 mouse assessed as inhibition of fatty acid synthetic pathway at 30 mg/kg, ip every 6 hrs for 24 hrs; assay type: functional; parameters: scale not given: the % may be the effect or the level left; settings: route intraperitoneal; outline: as §1
HepG2 [19] = assay: Inhibition of LDL receptor gene expression in HepG2 cells; assay type: functional, cell-based; settings: Homo sapiens
Hepatocyte = assay: Reduction of fatty acid synthase expression in mouse hepatocytes; assay type: functional, cell-based
Liver [20] = assay: Inhibition of cholesterol synthesis in rat liver; assay type: functional, tissue-based
Mus musculus [21] = assay: Antilipogenic activity in CD1 mouse assessed as reduction of LDL receptor gene expression at 30 mg/kg, ip every 6 hrs for 24 hrs; assay type: functional; parameters: scale not given: the % may be the effect or the level left; settings: route intraperitoneal; outline: as §1
Mus musculus [22] = assay: Antilipogenic activity in CD1 mouse assessed as reduction of HMG-CoA synthase gene expression at 30 mg/kg, ip every 6 hrs for 24 hrs; assay type: functional; parameters: scale not given: the % may be the effect or the level left; settings: route intraperitoneal; outline: as §1
Mus musculus [23] = assay: Antilipogenic activity in CD1 mouse assessed as inhibition of fatty acid synthetic pathway at 10 mg/kg, ip every 6 hrs for 24 hrs; assay type: functional; parameters: scale not given: the % may be the effect or the level left; settings: route intraperitoneal; outline: as §1

Coagulation factor X, sequence (P00742 41-179 limits assumed): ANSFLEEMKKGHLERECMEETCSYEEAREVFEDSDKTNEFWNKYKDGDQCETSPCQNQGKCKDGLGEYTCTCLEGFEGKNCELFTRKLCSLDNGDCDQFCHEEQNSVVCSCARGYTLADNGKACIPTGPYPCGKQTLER
Coagulation factor X, sequence (P00742 235-488 limits assumed): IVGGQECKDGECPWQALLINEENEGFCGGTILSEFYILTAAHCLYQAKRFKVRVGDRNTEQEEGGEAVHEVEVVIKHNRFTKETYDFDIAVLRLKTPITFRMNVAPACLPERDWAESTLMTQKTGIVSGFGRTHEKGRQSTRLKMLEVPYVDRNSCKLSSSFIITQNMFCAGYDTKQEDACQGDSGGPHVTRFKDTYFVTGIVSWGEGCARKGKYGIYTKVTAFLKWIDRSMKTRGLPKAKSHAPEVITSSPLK
Low-density lipoprotein receptor (Homo sapiens), sequence (P01130 whole entry): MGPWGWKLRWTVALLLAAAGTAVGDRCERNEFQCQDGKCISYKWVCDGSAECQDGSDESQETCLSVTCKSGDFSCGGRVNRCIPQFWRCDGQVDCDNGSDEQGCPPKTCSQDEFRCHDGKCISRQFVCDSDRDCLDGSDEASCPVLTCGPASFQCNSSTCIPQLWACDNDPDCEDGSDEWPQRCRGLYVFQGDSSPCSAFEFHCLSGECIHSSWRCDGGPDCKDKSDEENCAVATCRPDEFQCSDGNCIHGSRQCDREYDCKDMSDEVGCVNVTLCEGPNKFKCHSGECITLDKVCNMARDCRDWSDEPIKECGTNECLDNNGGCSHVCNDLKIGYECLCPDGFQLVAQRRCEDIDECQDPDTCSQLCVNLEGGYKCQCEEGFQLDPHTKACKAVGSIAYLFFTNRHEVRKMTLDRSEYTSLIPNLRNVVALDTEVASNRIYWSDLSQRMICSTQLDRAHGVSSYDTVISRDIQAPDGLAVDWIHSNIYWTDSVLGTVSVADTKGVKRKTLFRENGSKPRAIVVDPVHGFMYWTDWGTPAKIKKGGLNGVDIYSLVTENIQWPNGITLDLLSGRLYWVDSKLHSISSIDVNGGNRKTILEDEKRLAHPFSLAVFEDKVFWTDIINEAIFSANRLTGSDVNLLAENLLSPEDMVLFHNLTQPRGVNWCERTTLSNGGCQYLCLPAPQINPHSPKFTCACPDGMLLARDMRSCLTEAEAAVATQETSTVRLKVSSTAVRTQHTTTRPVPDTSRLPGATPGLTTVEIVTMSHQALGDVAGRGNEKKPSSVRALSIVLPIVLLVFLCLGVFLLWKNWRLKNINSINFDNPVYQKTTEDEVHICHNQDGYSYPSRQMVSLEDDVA

Compound: O=C(c1ccc(OCc2ccccc2)cc1)N(CCc1ccccc1Cl)C1CCNC1 (centres undefined)
IC50 [1]: 590 nM

Compound: CCN(CC)Cc1ccc(C(=O)N(CCc2ccc(Cl)cc2)C2CCNC2)cc1 (centres undefined)
IC50 [1]: 3700 nM

Compound: CCOc1ccccc1CCN(C(=O)c1ccc(CN(CC)CC)cc1)C1CCNC1 (centres undefined)
IC50 [1]: 16000 nM

Compound: CC(C)Oc1ccc(C(=O)N(CCc2ccccc2Cl)C2CCN(C)C2)cc1 (centres undefined)
IC50 [1]: > 30000 nM

Compound: CC(C)Oc1ccc(C(=O)N(CCc2ccccc2Cl)C2CCN(C=O)C2)cc1 (centres undefined)
IC50 [1]: > 30000 nM

Compound: CC(C)Oc1ccc(C(=O)N(CCc2ccccc2Cl)C2CCCNC2)cc1 (centres undefined)
IC50 [1]: > 30000 nM

Compound: CCN(CC)Cc1ccc(C(=O)N(CCc2ccccc2OC)C2CCNC2)cc1 (centres undefined)
IC50 [1]: 540 nM

Compound: CCN(CC)Cc1ccc(C(=O)N(CCc2ccccc2C)C2CCNC2)cc1 (centres undefined)
IC50 [1]: 1600 nM

Compound: CC(C)Oc1ccc(C(=O)N(CCc2ccccc2Cl)C2CNC2)cc1
IC50 [1]: > 30000 nM

Compound: CC(C)Oc1ccc(C(=O)N(CCc2ccccc2F)C2CCNC2)cc1 (centres undefined)
IC50 [1]: 9000 nM

Compound: CC(C)Oc1ccc(C(=O)N(Cc2ccccc2Cl)C2CCNC2)cc1 (centres undefined)
IC50 [1]: > 5000 nM

Compound: CC(C)Oc1ccc(C(=O)N(CCc2ccccc2Cl)C2CCNC2)cc1 (centres undefined)
IC50 [1]: 1400 nM

Compound: CC(C)Oc1ccc(C(=O)N(CCc2cccc(Cl)c2)C2CCNC2)cc1 (centres undefined)
IC50 [1]: 9600 nM

Compound: CCN(CC)Cc1ccc(C(=O)N(CCc2ccccc2OC)[C@H]2CCNC2)cc1
IC50 [1]: 970 nM

Compound: CC(C)Oc1ccc(C(=O)N(CCc2ccccc2Cl)C2CCSC2)cc1 (centres undefined)
IC50 [1]: > 30000 nM

Compound: CCN(CC)Cc1ccc(C(=O)N(CCc2ccccc2Cl)C2CCNC2)cc1 (centres undefined)
IC50 [1]: 840 nM

Compound: O=C(c1ccc(CN2CCCCC2)cc1)N(CCc1ccccc1Cl)C1CCOC1 (centres undefined)
IC50 [1]: > 30000 nM

Stronger by IC50 [1], values ahead:

IC50 [1]: 510 nM
Compound: O=C(c1ccc(OCc2ccccc2)cc1)N(CCc1cccc(Cl)c1)C1CCNC1 (centres undefined)

IC50 [1]: 430 nM
Compound: CCN(CC)Cc1ccc(C(=O)N(CCc2c(Cl)cccc2Cl)C2CCNC2)cc1 (centres undefined)

IC50 [1]: 310 nM
Compound: COc1ccccc1CCN(C(=O)c1ccc(OCc2ccccc2)cc1)C1CCNC1 (centres undefined)

IC50 [1]: 250 nM
Compound: COc1ccccc1CCN(C(=O)c1ccc(CN2CCCCC2)cc1)C1CCNC1 (centres undefined)

EC50 (Liver [3]): 300 nM | Activity [5]: Active | IC50 [9]: 50000 nM | clearance [10]: 75 mL/min/kg | EC50 (HepG2 [12]): 600 nM | bioavailability [13]: 5% | IC50 (Coagulation factor X): 100000 nM | EC50 (Hep-G2 (Homo sapiens)): 300 nM | IC50 [1]: 170 nM | EC50 (Liver [16]): 2000 nM | EC50 (Liver [20]): 600 nM
Compound: CCN(CC)Cc1ccc(C(=O)N(CCc2ccccc2OC)[C@@H]2CCNC2)cc1
inhibition at 10 µM (HepG2 [2]): 43% | Activity (Mus musculus [4]): >80% | Activity (HepG2 [6]): Active | inhibition at 10 µM (Liver [7]): 43% | Activity (Mus musculus [8]): 50% | Activity (Mus musculus [11]): 50% | Activity (Mus musculus [14]): 80% | Activity (Mus musculus [15]): 75% | Activity (HepG2 [17]): Active | Activity (Mus musculus [18]): 80% | Activity (HepG2 [19]): Active | EC50 (Hepatocyte): 2000 nM | Activity (Mus musculus [21]): 35% | Activity (Mus musculus [22]): >80% | Activity (Mus musculus [23]): 50%

IC50 [1]: 160 nM
Compound: COc1ccccc1CCN(C(=O)c1ccc(CN2CCCC(C(N)=O)C2)cc1)C1CCNC1 (centres undefined)

IC50 [1]: 140 nM
Compound: COC[C@@H]1CCCN1Cc1ccc(C(=O)N(CCc2ccccc2OC)C2CCNC2)cc1 (some centres undefined)

IC50 [1]: 100 nM
Compound: COc1ccccc1CCN(C(=O)c1ccc(CN[C@H]2CCCC[C@@H]2O)cc1)C1CCNC1 (some centres undefined)

IC50 [1]: 95 nM
Compound: COc1ccccc1CCN(C(=O)c1ccc(CN2CC3CCC2C3)cc1)C1CCNC1 (centres undefined)

IC50 [1]: 37 nM
Compound: COc1ccccc1CCN(C(=O)c1ccc(CN2CCCC(c3ccccc3C)C2)cc1)C1CCNC1 (centres undefined)

IC50 [1]: 29 nM
Compound: COc1ccccc1CCN(C(=O)c1ccc(CN2CC3CCCC2C3)cc1)C1CCNC1 (centres undefined)

IC50 [1]: 8 nM
Compound: Cc1ccccc1C1CCCN(Cc2ccc(C(=O)N(CCc3ccccc3Cl)C3CCNC3)cc2)C1 (centres undefined)
